This is one part of a sample in which hits are shown more often than they occur.
TLR4 MyD88 comp – TLR4-MyD88 interaction inhibition in cells. 200,000 compounds, 0.18% hits. inhibition, % at 8.4 µM. O00206+Q99836. HeLa CL3-4 TLR4/MyD88 BLA complementation, FRET ratio; in the data active = inhibition above about 25%;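 also: 0% = vehicle and 100% = reference inhibitor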
Target sequence (O00206 whole entry, looked up): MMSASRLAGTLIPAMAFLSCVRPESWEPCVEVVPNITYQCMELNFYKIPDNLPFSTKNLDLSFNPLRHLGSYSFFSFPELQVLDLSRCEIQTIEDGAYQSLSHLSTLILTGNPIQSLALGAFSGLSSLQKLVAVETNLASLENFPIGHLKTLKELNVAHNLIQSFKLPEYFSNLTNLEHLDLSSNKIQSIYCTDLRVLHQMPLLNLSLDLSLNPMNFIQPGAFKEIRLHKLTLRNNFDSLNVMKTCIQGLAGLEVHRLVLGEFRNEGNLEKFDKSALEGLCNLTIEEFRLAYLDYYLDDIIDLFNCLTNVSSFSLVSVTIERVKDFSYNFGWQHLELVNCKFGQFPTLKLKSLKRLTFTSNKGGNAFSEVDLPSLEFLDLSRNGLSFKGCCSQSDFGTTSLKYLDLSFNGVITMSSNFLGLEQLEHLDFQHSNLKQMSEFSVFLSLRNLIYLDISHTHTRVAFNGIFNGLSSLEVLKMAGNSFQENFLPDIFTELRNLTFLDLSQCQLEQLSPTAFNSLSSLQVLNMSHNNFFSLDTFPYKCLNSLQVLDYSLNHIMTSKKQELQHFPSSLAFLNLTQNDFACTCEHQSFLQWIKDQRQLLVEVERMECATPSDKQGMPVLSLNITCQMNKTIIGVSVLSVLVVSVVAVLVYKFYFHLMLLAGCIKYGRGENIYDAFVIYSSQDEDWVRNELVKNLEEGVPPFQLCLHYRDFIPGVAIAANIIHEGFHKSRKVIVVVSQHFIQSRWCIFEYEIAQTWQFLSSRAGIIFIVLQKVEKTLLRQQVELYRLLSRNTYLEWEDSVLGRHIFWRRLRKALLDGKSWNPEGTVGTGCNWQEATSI
Target sequence (Q99836 whole entry, looked up): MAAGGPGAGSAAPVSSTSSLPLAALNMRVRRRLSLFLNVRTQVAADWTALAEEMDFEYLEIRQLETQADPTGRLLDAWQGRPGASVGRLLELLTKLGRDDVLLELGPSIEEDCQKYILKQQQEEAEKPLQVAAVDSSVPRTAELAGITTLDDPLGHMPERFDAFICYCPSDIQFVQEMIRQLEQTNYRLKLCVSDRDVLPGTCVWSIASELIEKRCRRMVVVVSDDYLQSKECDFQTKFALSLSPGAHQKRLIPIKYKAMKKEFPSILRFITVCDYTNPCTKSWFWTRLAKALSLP
UPR CHOP act – activators of apoptotic arm of unfolded protein response (CHOP) | 330,000 compounds, 0.34% hits | CHO-CHOP luciferase reporter, UPR activation, luminescence; percent of tunicamycin response over DMSO baseline | AID 449763 | activation, % at 10 µM;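 active = at 10 µM dose, activation of 40% or more, normalized to positive control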;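 also: 100% = tunicamycin at 10 µg/mL and 0% = DMSO alone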
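Assay system: CHO-CHOP cells, stable luciferase reporter of PERK-eIF2a-CHOP signalling / Buffer or medium: F12 plus 10% serum / Compound dosing: one dose, 10 µM in 0.5% DMSO / Times: 6 h compound treatment, 37 °C / Technique: luciferase luminescence / Read-out: % reporter activation, DMSO baseline versus tunicamycin full activation / Benchmarks: tunicamycin and DMSO controls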
UPR XBP1 act – adaptive UPR (XBP1) activation | CHO-XBP1 luciferase reporter, IRE1-XBP1 UPR activation, luminescence; percent of tunicamycin response, DMSO as zero | activation, % at 20 µM | AID 463104 | 330,000 compounds, 0.33% hits;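 active = versus positive control, 20 µM dose yields 30% or more activation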;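 also: 100% = tunicamycin at 10 µg/mL and 0% = DMSO only wells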
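assay system = CHO-XBP1 luciferase reporter cells | amount = 1000 cells/well | buffer or medium = F12 plus 10% FBS | compound dosing = single point, 20 µM final compound, 1% DMSO | incubation = 16-18 h cell attachment at 37 °C, then 6 h compound exposure | detection = Steady-Glo luminescence read | controls = tunicamycin 10 µg/mL and vehicle-only wells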
NOD2-RIPK2 inh – NOD2-RIPK2 protein interaction inhibition | O43353 | CHO BLA complementation NOD2-RIPK2, CCF4 ratio | 360,000 compounds, 0.38% hits | inhibition, % at 4.98 µM | AID 624267; in the data active = inhibition above about 21%;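 also: 0% = vehicle only and 100% = reference blocker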
TLR9-MyD88 block – blocks human TLR9 binding to MyD88. AID 504734. Q9NR96+Q99836. 340,000 compounds, 0.21% hits. CHO BLA complementation TLR9-MyD88, CCF4 FRET ratio. inhibition, % at 4.98 µM;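 active = inhibition above the mean over all tested compounds plus 3 SD, cut at about 21% in these data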;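 also: 0% = DMSO only wells and 100% = clavulanate BLA inhibitor control wells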
CHOP inhibitor – blocks CHOP induction under ER stress | 220,000 compounds, 3.8% hits | CHO-K1 CHOP-promoter luciferase, tunicamycin-induced, 15-18 h | inhibition, % at 10 µM;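 active = compounds that reduced the stress-induced luciferase reporter signal by more than about 70% of percent inhibition, limit read from the data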;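 also: 0% = tunicamycin plus vehicle and 100% = wells without tunicamycin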
The depositor's hits bear a star; · = no result given.

SMILES | TLR4 MyD88 comp | UPR CHOP act | UPR XBP1 act | NOD2-RIPK2 inh | TLR9-MyD88 block | CHOP inhibitor
COc1cccc(NCc2cc(=O)oc3cc(C)c(O)cc23)c1 | · | 1 | -3 | 10 | -3 | ·
Cc1sc2ncnc(SCc3ccco3)c2c1C | 1 | -1 | -2 | 3 | -2 | 71*
O=C(Nc1cccc(S(=O)(=O)Nc2ccc(Cl)cc2)c1)c1cc2c(s1)CCCC2 | 5 | 1 | 0 | -8 | 0 | 76*
Cc1ccc2cc(CN(Cc3ccc(F)cc3)Cc3nnnn3C3CCCC3)c(=O)[nH]c2c1 | 0 | -1 | -3 | -15 | 7 | 84*
COc1cc(NC(=O)c2csc3c2CCCC3)ncn1 | -6 | 4 | 0 | -6 | 6 | 72*
Fc1ccc(N/N=C/c2ccncc2)c(F)c1 | 8 | 3 | 2 | 0 | 5 | -5
CC(C)(c1ccccc1)c1ccc(OCCn2cnc3ccccc3c2=O)cc1 | -6 | 2 | 0 | 1 | 3 | 77*
Cn1c(-c2ccc(C(C)(C)C)cc2)n[nH]c1=S | -11 | 1 | 0 | 1 | -3 | -11
CCOC(=O)c1sc2nc(NC(=O)C(C)(C)C)sc2c1C | -5 | 12 | 8 | -4 | 7 | 77*
COc1cccc(/C=N/Nc2ccc(C(=O)O)cc2)c1O | 2 | -10 | -9 | -13 | 14 | 101*
O=C1Nc2ccc(Cl)cc2[C@@](C#CC2CC2)(C(F)(F)F)O1 | · | 0 | -5 | · | · | 102*
NC1=NC(=O)/C(=C/c2ccccc2OS(=O)(=O)c2ccccc2)S1 | 1 | 2 | 0 | -7 | -3 | 41
N#Cc1c(NC(=O)CSc2ncn[nH]2)sc2c1CCCC2 | 5 | -6 | -2 | 3 | 8 | 78*
CC(=O)Nc1cccc(C(=O)/C=C/c2ccc(/C=C/C(=O)c3cccc(NC(C)=O)c3)cc2)c1 | 5 | 83* | 15 | · | · | 35
Cc1c(C(=O)NCCSCc2ccccc2Cl)cccc1[N+](=O)[O-] | 1 | 0 | 1 | -5 | 0 | 17
CC(C)(C)C1CCC(OC(=O)c2ccncc2)CC1 (stereo not given) | 11 | 2 | -2 | -1 | -4 | 74*
Cc1ccccc1-c1noc(-c2ccccc2F)n1 | 0 | 1 | 4 | -7 | 3 | 78*
COCCNC(=O)C1(C)CCCN(Cc2ccc(OCc3ccccc3)cc2)C1 (stereo not given) | · | · | · | 4 | · | ·
COC(=O)C(C(=O)Nc1nc2ccccc2s1)C1CCCC1 (stereo not given) | 2 | 1 | -3 | -9 | -2 | 5
Cc1cc(C)n(-c2nc(NCC(C)O)c3c4c(sc3n2)COC(C)(C)C4)n1 (stereo not given) | -1 | 1 | 3 | -10 | -5 | 15
Cn1ncc2c(=S)[nH]c(=S)[nH]c21 | · | · | · | -23 | · | ·
Cc1ccccc1OCC(=O)NCC(=O)N/N=C/c1cccc([N+](=O)[O-])c1 | -33 | -1 | -1 | · | · | -8
CC#CCOCC1CN(C)C(=O)O1 (stereo not given) | · | · | · | -2 | 5 | ·
CCn1c2c(c3cc(Cl)ccc31)CCCC2=O | -10 | -2 | 3 | -4 | -3 | 76*
Oc1ccc(-c2nc3c4c(ncn3n2)-c2ccccc2CC42CCCC2)cc1 | 2 | 3 | 23 | 0 | 4 | 106*
O=C(CSc1nnc(COc2ccc(Cl)cc2)o1)OC1CCCCC1 | 3 | -1 | -1 | 3 | -4 | 74*
